Laboratory results taken from ChEMBL document CHEMBL1136979, “Discovery of 4-anilino-N-methylthieno[3,2-d]pyrimidines and 4-anilino-N-methylthieno[2,3-d]pyrimidines as potent apoptosis inducers” (Bioorg Med Chem Lett, 2009).

Assays:
T47D = assay: Induction of apoptosis in human T47D cells assessed as caspase activation after 48 hrs by HTS assay; assay type: functional, cell-based
Procedure, shortened: (§1)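 Cell-based caspase activation HTS assay that reads cleavage of a fluorescent caspase-3 substrate in human breast cancer T47D or non-small cell lung cancer H1299 cells. Cells were exposed to compound for 48 h. EC50 is the mean ± SEM of three or more experiments.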

NCI-H1299 = assay: Induction of apoptosis in human H1299 cells assessed as caspase activation after 48 hrs by HTS assay; assay type: functional, cell-based; conditions: NCI-H1299, 48 h; procedure, shortened: as §1
[1] = Inhibition of tubulin polymerization by high-throughput assay
MX1 [2] = assay: Antitumor activity against human MX1 cells xenografted in iv dosed Crl:Nu/Nu-nuBR mouse assessed as tumor growth inhibition administered as single dose; assay type: functional, organism-based
Procedure, shortened: (§2)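 Nude (Crl:Nu/Nu-nuBR) mice bore established MX-1 xenografts of about 100 mm³. Compound was given iv as single doses of 35, 50 or 75 mg/kg on day 1, or at 7 mg/kg daily on days 1–5, against a vehicle group. Tumor growth inhibition was assessed against vehicle, with significance by Student's t-test.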

MX1 [3] = assay: Antitumor activity against human MX1 cells xenografted in Crl:Nu/Nu-nuBR mouse assessed as tumor growth inhibition at 75 mg/kg, iv administered as single dose; assay type: functional; conditions: read-out: TGI; procedure, shortened: as §2
Mus musculus = assay: Toxicity in Crl:Nu/Nu-nuBR mouse assessed as maximum body weight decrease at 75 mg/kg, iv administered as single dose; assay type: organism-based; design: dose 75 mg/kg, route intravenous; scale not given: the % may be the effect or the level left; conditions: in vivo

| Structure (SMILES) | EC50 (T47D) | EC50 (NCI-H1299) | IC50 [1] | Activity (MX1 [2]) | inhibition in vivo at 75 mg/kg (MX1 [3]) | Activity (Mus musculus) |
| --- | --- | --- | --- | --- | --- | --- |
| c1ccc(-c2cc3ncnc(Nc4ccc5c(c4)OCO5)c3s2)cc1 | > 10000 nM | > 10000 nM |  |  |  |  |
| COc1ccccc1N(C)c1ncnc2ccsc12 | > 10000 nM | > 10000 nM |  |  |  |  |
| COc1ccc(N(C)c2nc(C)nc3c(C)csc23)cc1 | 240 nM | 310 nM |  |  |  |  |
| COc1ccc(Nc2ncnc3scc(C)c23)cc1 | > 10000 nM | > 10000 nM |  |  |  |  |
| COc1ccc(N(C)c2ncnc3c(C)csc23)cc1 | 560 nM | 560 nM |  |  |  |  |
| COc1ccc(N(C)c2ncnc3ccsc23)cc1 | 52 nM | 240 nM | < 1000 nM |  |  |  |
| COc1cc(OC)cc(N(C)c2ncnc3ccsc23)c1 | > 10000 nM | > 10000 nM |  |  |  |  |
| COc1ccc(N(C)c2ncnc3cc(-c4cccnc4)sc23)cc1 | > 10000 nM | > 10000 nM |  |  |  |  |
| COc1ccc(N(C)c2ncnc3sc(C)c(C)c23)cc1 | 24 nM | 53 nM | < 1000 nM |  |  |  |
| COC(=O)c1ccc(N(C)c2ncnc3ccsc23)cc1 | 190 nM | 340 nM |  |  |  |  |
| COc1ccc(OC)c(N(C)c2ncnc3ccsc23)c1 | 2600 nM | 5000 nM |  |  |  |  |
| c1ccc(-c2cc3ncnc(NCc4ccc5c(c4)OCO5)c3s2)cc1 | 1000 nM | 700 nM |  |  |  |  |
| COc1ccc(N(C)c2nc(C)nc3sccc23)cc1 | 8 nM | 16 nM | < 1000 nM | Dose-dependent effect | 90% | < 10% |
| COc1ccc(N(C)c2ncnc3scc(C)c23)cc1 | 15 nM | 25 nM | < 1000 nM |  |  |  |
| COc1cccc(N(C)c2ncnc3ccsc23)c1 | > 10000 nM | > 10000 nM |  |  |  |  |
| COc1ccc(N(C)c2nc(C)nc3sc(C)c(C)c23)cc1 | 21 nM | 91 nM | < 1000 nM |  |  |  |
| COc1ccc(N(C)c2nc(C)nc3ccccc23)cc1 [VERUBULIN] | 2 nM | 6 nM |  |  |  |  |
| COc1ccc(N(C)c2nccc3ccsc23)cc1 | > 10000 nM | > 10000 nM |  |  |  |  |
| COc1ccc(Nc2nc(C)nc3scc(C)c23)cc1 | > 10000 nM | > 10000 nM |  |  |  |  |
| c1nc(NCc2ccc3c(c2)OCO3)c2sccc2n1 | > 10000 nM | > 10000 nM |  |  |  |  |
| COc1ccc(Nc2ncnc3ccsc23)cc1 | > 10000 nM | > 10000 nM |  |  |  |  |
| COc1cc2c(c(OC)c1OC)-c1ccc(OC)c(=O)cc1[C@@H](NC(C)=O)CC2 [COLCHICINE] | 9 nM | 50 nM | 500 nM |  |  |  |
| COc1ccc(N(C)c2nc(C)nc3ccsc23)cc1 | 14 nM | 32 nM | < 1000 nM |  |  |  |
| COc1ccc(N(C)c2ncnc3cc(I)sc23)cc1 | > 10000 nM | > 10000 nM |  |  |  |  |
| COc1ccc(N(C)c2ncnc3sccc23)cc1 | 22 nM | 44 nM | < 1000 nM |  |  |  |
| COc1ccc(N(C)c2nc(-c3ccccc3)nc3ccsc23)cc1 | 340 nM | 630 nM |  |  |  |  |
| COc1ccc(N(C)c2nc(C)nc3scc(C)c23)cc1 | 4 nM | 15 nM | < 1000 nM |  |  |  |
| COc1ccc(N(C)c2ncnc3ccsc23)cc1OC | 1700 nM | 2800 nM |  |  |  |  |
